Reference: ChEMBL document CHEMBL1123133, “1H-2-Benzopyran-1-one derivatives, microbial products with pharmacological activity. Conversion into orally active derivatives with antiinflammatory and antiulcer activities” (J Med Chem, 1985)

How the values were obtained:
[1] = Lipid solubility measured as chloroform-water partition coefficient; type: physicochemical
How it was run: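 Partition between chloroform and 10 mM phosphate buffer pH 7.5 (1:1 volume); drug at 1 mg/mL initially in aqueous phase, shaken 20 min at 20 °C, centrifuged, both phases quantified by HPLC. HCl salts used.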

[2] = system: Rattus norvegicus; test: Concentration 5b detected in blood of rat 1 hr after an oral dose of 200 mg/kg of the compound; type: ADME, organism-based; design: dose 200 mg/kg, route oral; conditions: in vivo
How it was run: (§1)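 Male Wistar rats (120–160 g), 5–7 per group, fasted 24 h, given 200 mg/kg orally as aqueous HCl salt formulation (drug/glycerin/HCO-60 1/12/0.05 by weight). Jugular blood taken under ether at 1 or 3 h into citric acid; plasma deproteinized with ethanol (acetone for 5d) and analysed by C18 HPLC at 254 nm. Values recovery-corrected, mean of 6–7 rats.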

[3] = system: Rattus norvegicus; test: Concentration 5b detected in blood of rat 3 hr after an oral dose of 200 mg/kg of the compound; type: ADME, organism-based; design: dose 200 mg/kg, route oral; conditions: in vivo; how it was run: as §1
[4] = Solubility in water, tested as a HCl salt; type: physicochemical; conditions: read-out: S
How it was run: (§2)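 HCl salts suspended in excess in water or 10 mM phosphate buffer pH 7.5, sonicated 10 min at 20 °C to saturation, centrifuged; supernatant quantified by HPLC.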

[5] = system: Rattus norvegicus; test: % recovery of the compound, compound 1 and compound 6a from whole blood of 7 wistar rats after an oral dose of the compound; type: ADME, organism-based; conditions: in vivo
[6] = system: Cavia porcellus; test: Antiinflammatory activity evaluated as Minimum effective oral dose that inhibits dextran UV erythema in guinea pig; type: functional
[7] = system: Rattus norvegicus; test: Antiinflammatory activity evaluated as Minimum effective oral dose that inhibits bradykinin paw edema in rat; type: functional
[8] = system: Rattus norvegicus; test: Antiinflammatory activity evaluated as Minimum effective oral dose that inhibits carrageenan paw edema in rat; type: functional
[9] = system: Rattus norvegicus; test: Antiinflammatory activity evaluated as Minimum effective oral dose that inhibits dextran paw edema in rat; type: functional
[10] = system: Rattus norvegicus; test: Antiinflammatory activity evaluated as Minimum effective oral dose that inhibits adjuvant arthritis in rats; type: functional
How it was run: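 Adjuvant arthritis: male Sprague-Dawley rats (180–200 g), 8–10 per group, injected in right hind paw with Mycobacterium butyricum powder in corn oil (0.6 mg/0.1 mL). Oral dosing started 1 h after adjuvant, then daily for 18 days; observed 28 days. Minimum effective dose recorded.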

[11] = Acute toxicity evaluated as oral lethal dose in rat; type: organism-based; conditions: in vivo
How it was run: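 Oral dosing of male Wistar rats (120-140 g), given as HCl salt; LD50 derived from mortality over 7 days.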

[12] = system: Rattus norvegicus; test: Gastroprotective activity as % protection against stress ulcers in 5 rats after an intraperitoneal dose of 12.5 mg/kg; type: functional
How it was run: (§3)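 Stress ulcer by restraint and water immersion: male Wistar rats (160–180 g), fasted 24 h, given test compound po or ip as HCl salt in aqueous glycerin/HCO-60 formulation (1/12/0.05 by weight). Vehicle-only controls. After 1 h, restrained in net cage and immersed in 21 °C water for 6 h. Percent ulcer inhibition calculated; five rats per dose.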

[13] = system: Rattus norvegicus; test: Gastroprotective activity as % protection against stress ulcers in 5 rats after an intraperitoneal dose of 25 mg/kg; type: functional; how it was run: as §3
[14] = system: Rattus norvegicus; test: Gastroprotective activity as % protection against stress ulcers in 5 rats after an intraperitoneal dose of 50 mg/kg; type: functional; how it was run: as §3
[15] = system: Rattus norvegicus; test: Gastroprotective activity as % protection against stress ulcers in 5 rats after an oral dose of 100 mg/kg; type: functional; how it was run: as §3
[16] = system: Rattus norvegicus; test: Gastroprotective activity as % protection against stress ulcers in 5 rats after an oral dose of 12.5 mg/kg; type: functional; how it was run: as §3
[17] = system: Rattus norvegicus; test: Gastroprotective activity as % protection against stress ulcers in 5 rats after an oral dose of 25 mg/kg; type: functional; how it was run: as §3
[18] = system: Rattus norvegicus; test: Gastroprotective activity as % protection against stress ulcers in 5 rats after an oral dose of 50 mg/kg; type: functional; how it was run: as §3
[19] = Solubility in phosphate buffer, tested as a HCl salt; type: physicochemical; how it was run: as §2
[20] = system: Rattus norvegicus; test: Concentration detected in blood of rat 3 hr after an oral dose of 200 mg/kg; ND is Not Detected; type: ADME, organism-based; design: dose 200 mg/kg, route oral; conditions: in vivo; how it was run: as §1
[21] = system: Rattus norvegicus; test: Concentration 1 detected in blood of rat 1 hr after an oral dose of 200 mg/kg of the compound; ND is Not Detected.; type: ADME, organism-based; design: dose 200 mg/kg, route oral; conditions: in vivo; how it was run: as §1
[22] = system: Rattus norvegicus; test: % recovery from whole blood of 7 wistar rats after an oral dose of the compound; type: ADME, organism-based; conditions: in vivo
[23] = system: Rattus norvegicus; test: Concentration 6f detected in blood of rat 1 hr after an oral dose of 200 mg/kg; ND is Not Detected; type: ADME, organism-based; design: dose 200 mg/kg, route oral; conditions: in vivo; how it was run: as §1
[24] = system: Rattus norvegicus; test: Concentration 6f detected in blood of rat 3 hr after an oral dose of 200 mg/kg; ND is Not Detected; type: ADME, organism-based; design: dose 200 mg/kg, route oral; conditions: in vivo; how it was run: as §1
[25] = system: Rattus norvegicus; test: Concentration 1 detected in blood of rat 1 hr after an oral dose of 200 mg/kg; ND is Not Detected; type: ADME, organism-based; design: dose 200 mg/kg, route oral; conditions: in vivo; how it was run: as §1
[26] = system: Rattus norvegicus; test: Concentration 1 detected in blood of rat 3 hr after an oral dose of 200 mg/kg; ND is Not Detected; type: ADME, organism-based; design: dose 200 mg/kg, route oral; conditions: in vivo; how it was run: as §1
[27] = system: Rattus norvegicus; test: Concentration 5f detected in blood of rat 1 hr after an oral dose of 200 mg/kg of the compound; ND is Not Detected; type: ADME, organism-based; design: dose 200 mg/kg, route oral; conditions: in vivo; how it was run: as §1
[28] = system: Rattus norvegicus; test: Concentration 5f detected in blood of rat 3 hr after an oral dose of 200 mg/kg; ND is Not Detected; type: ADME, organism-based; design: dose 200 mg/kg, route oral; conditions: in vivo; how it was run: as §1

Compound	P [1]	solubility [4]	Recovery [5]	ED50 [6]	ED50 [7]	ED50 [8]	ED50 [9]	EDmin [10]	Protection [12]	Protection [13]	Protection [14]	Protection [15]	Protection [17]	Protection [18]	solubility [19]	further results
Cn1cnc2c1c(=O)[nH]c(=O)n2C [THEOBROMINE]	0.1															
CCNC1CC(=O)OC1C(O)C(=O)NC(CC(C)C)C1Cc2cccc(O)c2C(=O)O1 (stereo not given)	43	> 100000 µg/mL	20%	13 mg/kg	182 mg/kg	> 200 mg/kg	47 mg/kg	20 mg/kg	66%	76%	100%	89%	56%	78%	11000 µg/mL	Concentration [2]: 17500 ng/mL; Concentration [3]: 8300 ng/mL; LD50 [11]: 1250 mg/kg; Protection [16]: 33%
CC(C)C[C@H](NC(=O)[C@@H](O)[C@@H](O)[C@@H](N)CC(=O)O)[C@@H]1Cc2cccc(O)c2C(=O)O1									78%	100%	94%	17%	0%	0%		Concentration [20]: Not detected; Concentration [21]: Not detected; Recovery [22]: 50%
COc1ccc2c(c1)c(CC(=O)O)c(C)n2C(=O)c1ccc(Cl)cc1 [INDOMETHACIN]				< 6 mg/kg	> 25 mg/kg	1.3 mg/kg	> 25 mg/kg	3 mg/kg								
CCCCCCNC1CC(=O)OC1C(O)C(=O)NC(CC(C)C)C1Cc2cccc(O)c2C(=O)O1 (stereo not given)	3000	1600 µg/mL	80%							17%	11%	44%	11%	44%	5 µg/mL	Concentration [23]: Not detected; Concentration [24]: Not detected; Concentration [25]: Not detected; Concentration [26]: Not detected; Concentration [27]: Not detected; Concentration [28]: Not detected
CNCC(=O)O [SARCOSINE]	< 0.03															
